Hits are enriched below; roughly 2.8% of the tested compounds scored in any of these assays.
NPY-Y2 antag: blocks the human neuropeptide Y Y2 receptor; NPY-Y2 expressing cells, antagonist mode; inhibition, % at 2.7 µM; 0.99% of 140,000 active; in the data active means inhibition above about 17%;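 further: 0% = vehicle with agonist challenge and 100% = reference antagonist with challenge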
NPY-Y1 PAM-ag: potentiates or activates human NPY-Y1 receptor | activation, % at 3.6 µM | NPY-Y1 expressing cells, potentiator/agonist activation | 0.37% of 220,000 active; in the data active means activation above about 33%, passing the limit was not always enough;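 further: cells stimulated with NPY at EC10 then isoproterenol at EC100; 0% = low agonist plus stimulus and 100% = saturating agonist plus stimulus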
NPY2 pot ag: human NPY-Y2 potentiation or agonism, primary screen. cells expressing NPY-Y2, potentiator/agonist read-out. activation, % at 3.6 µM. 0.45% of 220,000 active; in the data active means activation above about 27%;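 further: cells stimulated with NPY near EC25 plus isoproterenol at EC100; 0% = vehicle plus submaximal agonist and 100% = vehicle plus saturating agonist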
NPY-Y1 antag: blocks the human neuropeptide Y Y1 receptor | P25929 | HEK293-CNG Y1 cells, membrane potential fluorescence; NPY at EC95, then isoproterenol | inhibition, % at 3.6 µM | 1% of 200,000 active | AID 1040;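 active means inhibition above the campaign mean inhibition of all tested compounds plus 3 SD, cut at about 20% in these data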;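 further: 0% = DMSO wells given NPY plus isoproterenol and 100% = isoproterenol alone without NPY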
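Assay system: HEK293 cells with Y1 receptor plus CNG channel | Probe or stimulus: NPY (25 nM), isoproterenol (1 µM), Ro 20-1724 (25 µM) | Timing: Compound incubation 1 h at room temperature, readout 45 min post-stimulation | Measured by: Membrane-potential fluorescent dye readout | Benchmarks: High control isoproterenol alone, low control NPY with isoproterenol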
Measles CPE: protection of cells from measles virus; Measles virus-infected cells, CPE protection, absorbance; protection (pct of control), % at 4 µM; 1.5% of 140,000 active; AID 841; in the data active means protection mostly above about 24%, no sharp cut-off; inactive means mostly below about 26%
Mdm2 ligase inh: blocks human Mdm2 ubiquitin ligase activity. AID 1230. signal enhancement, % at 5 µM. 0.11% of 210,000 active. Q00987. cell-based MDM2 ubiquitination luciferase reporter, 2 h; 0 = plate control, 100 = twice control, blank-subtracted;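 active means signal enhancement of 30% or more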;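 further: luminescence tracks abundance of the self-degrading MDM2-luciferase fusion protein; higher signal means inhibition of MDM2 E3 ligase activity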
Target sequence (Q00987 whole entry, looked up, the tested form may be a part): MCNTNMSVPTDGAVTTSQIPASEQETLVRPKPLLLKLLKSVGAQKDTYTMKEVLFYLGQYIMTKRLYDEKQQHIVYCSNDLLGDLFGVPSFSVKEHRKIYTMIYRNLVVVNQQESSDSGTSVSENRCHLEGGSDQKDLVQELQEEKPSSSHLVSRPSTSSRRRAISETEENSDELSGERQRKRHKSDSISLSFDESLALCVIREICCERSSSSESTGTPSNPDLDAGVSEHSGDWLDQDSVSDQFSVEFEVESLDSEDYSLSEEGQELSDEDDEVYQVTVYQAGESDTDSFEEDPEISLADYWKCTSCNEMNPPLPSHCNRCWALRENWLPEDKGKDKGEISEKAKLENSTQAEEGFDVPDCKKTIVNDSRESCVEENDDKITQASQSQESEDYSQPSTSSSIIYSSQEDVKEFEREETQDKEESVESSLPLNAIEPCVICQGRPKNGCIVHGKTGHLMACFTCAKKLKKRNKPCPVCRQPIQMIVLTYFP
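system = mammalian cells stably expressing self-ubiquitinating, self-degrading MDM2 E3–luciferase fusion | quantity = 2000 cells per well seeded | incubation = 4 h cell settling then 2 h compound exposure, 37 °C | signal = SteadyLite luminescence, 15 min reagent step | benchmarks = plate control and blank wells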
Active calls of the source: *.

How did Cc1ccc(NC(=S)N(Cc2cccs2)Cc2cc3cccc(C)c3[nH]c2=O)cc1 do in these assays?
NPY-Y2 antag: 3; NPY-Y1 PAM-ag: -15; NPY2 pot ag: 7; NPY-Y1 antag: 0; Measles CPE: 20; Mdm2 ligase inh: -8

How did Oc1ccccc1-n1nc2ccc3nonc3c2n1 do in these assays?
NPY-Y1 PAM-ag: -4; NPY2 pot ag: -15; Mdm2 ligase inh: -13

How did CC(=O)NCCCNS(=O)(=O)c1ccc(C)cc1 do in these assays?
NPY-Y1 PAM-ag: 7; NPY2 pot ag: -1; NPY-Y1 antag: 2; Mdm2 ligase inh: 3

What do the screens show for `CCOC(=O)c1cnc2c(C)c(C)ccc2c1Nc1ccc(S(=O)(=O)Nc2ncccn2)cc1`?
NPY-Y2 antag: 2; NPY-Y1 PAM-ag: -33; NPY2 pot ag: 4; NPY-Y1 antag: -1; Measles CPE: 9; Mdm2 ligase inh: -12

What do the screens show for `N=c1ccn(Cc2c(Cl)cccc2Cl)cc1`?
NPY-Y1 PAM-ag: 7; NPY2 pot ag: -2; Mdm2 ligase inh: -9

How did NNC(=O)c1cc2c(ccc3ccccc32)o1 do in these assays?
NPY-Y1 PAM-ag: 5; NPY2 pot ag: -4; NPY-Y1 antag: -2; Mdm2 ligase inh: -19

Results for CCCCCCNC(=O)C(C#N)c1nc2ccccc2nc1N1CCOCC1 (stereo unspecified) ?
NPY-Y2 antag: 6; NPY-Y1 PAM-ag: 10; NPY2 pot ag: -7; NPY-Y1 antag: 0; Measles CPE: 47*; Mdm2 ligase inh: 1

How did COc1ccc2c(c1)CCCC21NC(=O)NC1=O (stereo unspecified) do in these assays?
NPY-Y2 antag: 0; NPY-Y1 PAM-ag: 2; NPY2 pot ag: 9; NPY-Y1 antag: 2; Measles CPE: 4; Mdm2 ligase inh: -12

How did Cc1ccc(-n2c(-c3ccc(Br)cc3)c[n+]3c2CCc2ccc4cccnc4c2-3)cc1 do in these assays?
NPY-Y2 antag: 70*; NPY-Y1 PAM-ag: -74; NPY2 pot ag: -29; NPY-Y1 antag: 54*; Measles CPE: 2; Mdm2 ligase inh: -64

What do the screens show for `Cc1ccc(C)c(N2CCN(c3ncnc4c3cnn4-c3ccccc3)CC2)c1`?
NPY-Y2 antag: 2; NPY-Y1 PAM-ag: -8; NPY2 pot ag: 10; NPY-Y1 antag: -6; Measles CPE: 51*; Mdm2 ligase inh: -6

How did CC1=NN(S(=O)(=O)c2ccc(Cl)cc2Cl)C(=O)c2ccccc2O1 do in these assays?
NPY-Y1 PAM-ag: 14; NPY2 pot ag: -2

How did N#CCCN1CCN(S(=O)(=O)c2ccc(S(=O)(=O)N3CCOCC3)cc2)CC1 do in these assays?
NPY-Y2 antag: 2; NPY-Y1 PAM-ag: -4; NPY2 pot ag: 2; NPY-Y1 antag: 5; Measles CPE: 28*; Mdm2 ligase inh: -13

Results for COc1ccc(C(=O)N2CCc3ccccc32)cc1 ?
NPY-Y2 antag: 2; NPY-Y1 PAM-ag: -6; NPY2 pot ag: -9; NPY-Y1 antag: 3; Measles CPE: 28*

What do the screens show for `CC(=O)c1c(C)[nH]c(C(=O)N2CCc3ccccc32)c1C`?
NPY-Y2 antag: 1; NPY-Y1 PAM-ag: 14; NPY2 pot ag: 8; NPY-Y1 antag: -3; Measles CPE: 22; Mdm2 ligase inh: 0

Results for CCCCn1cnc2c(c(-c3ccccc3)c(-c3ccccc3)n2Cc2ccco2)c1=N ?
NPY-Y1 PAM-ag: 52*; NPY2 pot ag: 52*; Mdm2 ligase inh: 4

How did Cc1cc(C)cc(NC(=O)C(Nc2ccccc2)c2ccccc2)c1 (stereo unspecified) do in these assays?
NPY-Y2 antag: 10; NPY-Y1 PAM-ag: 10; NPY2 pot ag: 3; NPY-Y1 antag: 13; Measles CPE: 46*; Mdm2 ligase inh: 2

Results for Cc1noc(C)c1COC(=O)CCOc1ccccc1 ?
NPY-Y2 antag: 0; NPY-Y1 PAM-ag: 5; NPY2 pot ag: 9; NPY-Y1 antag: 1; Measles CPE: 15; Mdm2 ligase inh: -1

What do the screens show for `Cc1cc(Cl)ccc1NC(=O)CSc1nnc(Cc2cccs2)n1Cc1ccco1`?
NPY-Y2 antag: 21*; NPY-Y1 PAM-ag: -17; NPY2 pot ag: -16; NPY-Y1 antag: 23*; Mdm2 ligase inh: -35
